Experimental data as given in publication PMC9623233 (Clinical Cancer Research, 2022).

Legend:
[1] = ref previous unpublished trial Eudra CT 2009-012933-31; cited from earlier work
[2] = Phase I safety and tolerability: adverse events; type: in vivo, human
Method in brief: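 Open-label 3+3 escalation of intravenous test compound. Each 4-week cycle was four weekly or two biweekly doses; later arms were biweekly with dexamethasone prophylaxis, or every 3 weeks. AEs were graded by NCI CTCAE v4.0, with laboratory tests, pulmonary function (entry FVC >70%, DLCOc >60%), vital signs, ECG and examination. DLT window: two cycles (8 weeks; 6 weeks for 3-weekly dosing).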

[3] = system: α-FR–overexpressing preclinical model; test: Combination of CT900 and PARP inhibition, growth inhibition; type: cell-based; conditions: Supplementary Fig. S3
[4] = system: high-grade serous ovarian cancer; test: Antitumor activity: RECIST v1.1 response and time on treatment; type: in vivo, human
[5] = 12 mg/m^2/q2Wk expansion, worst grade G1
[6] = 12 mg/m^2/q2Wk expansion, worst grade G2
[7] = 12 mg/m^2/q2Wk expansion, worst grade G3
[8] = 12 mg/m^2/q2Wk with and without steroid, Total, all grades
[9] = 12 mg/m^2/q2Wk-steroid expansion, worst grade G1
[10] = 12 mg/m^2/q2Wk-steroid expansion, worst grade G2
[11] = 12 mg/m^2/q2Wk-steroid expansion, worst grade G3

## C#CCN(c1ccc(C(=O)N[C@@H](CCC(=O)N[C@H](CCC(=O)O)C(=O)O)C(=O)O)cc1)[C@H]1CCc2cc3nc(CO)[nH]c(=O)c3cc21 [CT900, N-[4-[2-propyn-1-yl[(6S)-4,6,7,8-tetrahydro-2-(hydroxymethyl)-4-oxo-3H-cyclopenta [g]quinazolin-6-yl]amino]benzoyl]-l-gamma-glutamyl-D-glutamic acid]
[1]
  Median cumulative dose at which pulmonary toxicity occurred: 162 mg/m^2
[2]; [5]
  Anemia, treatment-related: 2 (8) n (%)
  Aspartate aminotransferase increased, treatment-related: 3 (12) n (%)
  Chills, treatment-related: 2 (8) n (%)
  Cough, treatment-related: 8 (32) n (%)
  Decreased appetite, treatment-related: 3 (12) n (%)
  Diarrhea, treatment-related: 4 (16) n (%)
  Fatigue, treatment-related: 12 (48) n (%)
  Nausea, treatment-related: 8 (32) n (%)
  Pneumonitis, treatment-related: 0 (0) n (%)
  Pyrexia, treatment-related: 3 (12) n (%)
  Vomiting, treatment-related: 4 (16) n (%)
[2]; [6]
  Anemia, treatment-related: 2 (8) n (%)
  Aspartate aminotransferase increased, treatment-related: 1 (4) n (%)
  Chills, treatment-related: 1 (4) n (%)
  Cough, treatment-related: 0 (0) n (%)
  Decreased appetite, treatment-related: 0 (0) n (%)
  Diarrhea, treatment-related: 1 (4) n (%)
  Fatigue, treatment-related: 1 (4) n (%)
  Nausea, treatment-related: 4 (16) n (%)
  Pneumonitis, treatment-related: 4 (16) n (%)
  Pyrexia, treatment-related: 0 (0) n (%)
  Vomiting, treatment-related: 0 (0) n (%)
[2]; [7]
  Anemia, treatment-related: 0 (0) n (%)
  Aspartate aminotransferase increased, treatment-related: 0 (0) n (%)
  Chills, treatment-related: 0 (0) n (%)
  Cough, treatment-related: 0 (0) n (%)
  Decreased appetite, treatment-related: 0 (0) n (%)
  Diarrhea, treatment-related: 1 (4) n (%)
  Fatigue, treatment-related: 0 (0) n (%)
  Nausea, treatment-related: 0 (0) n (%)
  Pneumonitis, treatment-related: 0 (0) n (%)
  Pyrexia, treatment-related: 0 (0) n (%)
  Vomiting, treatment-related: 0 (0) n (%)
[2]; [8]
  Anemia, treatment-related: 8 (20) n (%)
  Aspartate aminotransferase increased, treatment-related: 7 (18) n (%)
  Chills, treatment-related: 4 (10) n (%)
  Cough, treatment-related: 9 (23) n (%)
  Decreased appetite, treatment-related: 4 (10) n (%)
  Diarrhea, treatment-related: 9 (23) n (%)
  Fatigue, treatment-related: 21 (53) n (%)
  Nausea, treatment-related: 16 (40) n (%)
  Pneumonitis, treatment-related: 8 (20) n (%)
  Pyrexia, treatment-related: 7 (18) n (%)
  Vomiting, treatment-related: 4 (10) n (%)
[2]; [9]
  Anemia, treatment-related: 1 (6.7) n (%)
  Aspartate aminotransferase increased, treatment-related: 3 (20) n (%)
  Chills, treatment-related: 1 (6.7) n (%)
  Cough, treatment-related: 1 (6.7) n (%)
  Decreased appetite, treatment-related: 1 (6.7) n (%)
  Diarrhea, treatment-related: 2 (13.3) n (%)
  Fatigue, treatment-related: 6 (40) n (%)
  Nausea, treatment-related: 4 (26.7) n (%)
  Pneumonitis, treatment-related: 1 (6.7) n (%)
  Pyrexia, treatment-related: 4 (26.7) n (%)
  Vomiting, treatment-related: 0 (0) n (%)
[2]; [10]
  Anemia, treatment-related: 1 (6.7) n (%)
  Aspartate aminotransferase increased, treatment-related: 0 (0) n (%)
  Chills, treatment-related: 0 (0) n (%)
  Cough, treatment-related: 0 (0) n (%)
  Decreased appetite, treatment-related: 0 (0) n (%)
  Diarrhea, treatment-related: 0 (0) n (%)
  Fatigue, treatment-related: 2 (13.3) n (%)
  Nausea, treatment-related: 0 (0) n (%)
  Pneumonitis, treatment-related: 3 (20) n (%)
  Pyrexia, treatment-related: 0 (0) n (%)
  Vomiting, treatment-related: 0 (0) n (%)
[2]; [11]
  Anemia, treatment-related: 2 (13.3) n (%)
  Aspartate aminotransferase increased, treatment-related: 0 (0) n (%)
  Chills, treatment-related: 0 (0) n (%)
  Cough, treatment-related: 0 (0) n (%)
  Decreased appetite, treatment-related: 0 (0) n (%)
  Diarrhea, treatment-related: 1 (6.7) n (%)
  Fatigue, treatment-related: 0 (0) n (%)
  Nausea, treatment-related: 0 (0) n (%)
  Pneumonitis, treatment-related: 0 (0) n (%)
  Pyrexia, treatment-related: 0 (0) n (%)
  Vomiting, treatment-related: 0 (0) n (%)
[2]; all patients, 10/109
  Drug-related, predominantly low-grade pneumonitis: 9%
[2]; during the trial
  Fatal pneumonitis: no cases of fatal pneumonitis
[2]; intravenous
  Recommended phase II dose/schedule: 12 mg/m^2/q2Wk
[2]; qWk schedule 1-6 mg/m^2, 21 patients: anemia, cellulitis, pneumonitis
  Drug-related NCI CTCAE ≥grade 3 events: three
[3]
  Effect of combination of CT900 and PARP inhibition: synergistic growth inhibition
[4]; 6 mg/m^2/q2Wk, medium and high α-FR, 0/9
  RECIST v1.1 response rate: 0%
[4]; 12 mg/m^2/q2Wk, medium and high α-FR, 5/25
  Patients who received treatment for ≥16 weeks: 20%
[4]; 12 mg/m^2/q3Wk, medium and high α-FR, 1/5
  RECIST v1.1 response rate: 20%
[4]; dose escalation cohort, high-grade serous ovarian cancer, 4 of 11
  Partial responses: 36.4%
[4]; expansion cohorts, regardless of α-FR status, 14/64
  Overall response rate (ORR): 21.9%
